Data from ChEMBL document CHEMBL1142136, “Contribution of target gene mutations and efflux to decreased susceptibility of Salmonella enterica serovar typhimurium to fluoroquinolones and other antimicrobials” (2007).
Converted amounts (≈) assume the structure as drawn.

Legend:
Format in all cases: functional, Salmonella enterica subsp. enterica serovar Typhimurium
[1] = tested on: Salmonella typhimurium; assay: Antimicrobial activity against Salmonella enterica serovar Typhimurium S21
Outline: (§1)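 MICs measured by broth microdilution on the Sensititre automated system and interpreted by CLSI broth microdilution standards. Ciprofloxacin was also tested by agar dilution, widening the range to 0.0075–128 μg/ml. Quality control strains were E. coli ATCC 25922 and 35218, E. faecalis ATCC 29212, S. aureus ATCC 29213 and P. aeruginosa ATCC 27853.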

[2] = tested on: Salmonella typhimurium; assay: Antimicrobial activity against Salmonella enterica serovar Typhimurium S21 gyrA+; outline: as §1
[3] = tested on: Salmonella typhimurium; assay: Antimicrobial activity against Salmonella enterica serovar Typhimurium S21 acrAB::Kan
Outline: (§2)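 MICs by automated broth microdilution panels, interpreted to CLSI broth microdilution standards. Ciprofloxacin additionally tested by agar dilution across 0.0075 to 128 μg/ml. Quality control strains: E. coli ATCC 25922 and 35218, Enterococcus faecalis ATCC 29212, S. aureus ATCC 29213, P. aeruginosa ATCC 27853. Test strains are kanamycin-marked deletion mutants of ground-beef isolate S21.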

[4] = tested on: Salmonella typhimurium; assay: Antimicrobial activity against Salmonella enterica serovar Typhimurium S21 tolC::Kan; outline: as §2
[5] = tested on: Salmonella typhimurium; assay: Antimicrobial activity against Salmonella enterica serovar Typhimurium S21-1 GyrA S83F mutant; outline: as §1
[6] = tested on: Salmonella typhimurium; assay: Antimicrobial activity against Salmonella enterica serovar Typhimurium S21-1 gyrA+; outline: as §1
[7] = tested on: Salmonella typhimurium; assay: Antimicrobial activity against Salmonella enterica serovar Typhimurium GyrA S21-1 acrAB::Kan with GyrA S83F mutation; outline: as §1
[8] = tested on: Salmonella typhimurium; assay: Antimicrobial activity against Salmonella enterica serovar Typhimurium S21-1 tolC::Kan with GyrA S83F mutation; outline: as §1
[9] = tested on: Salmonella typhimurium; assay: Antimicrobial activity against Salmonella enterica serovar Typhimurium S21-2 with GyrA S83F, ParC S80I mutation; outline: as §1
[10] = tested on: Salmonella typhimurium; assay: Antimicrobial activity against Salmonella enterica serovar Typhimurium S21-2 gyrA+ with ParC S80I mutation; outline: as §1
[11] = tested on: Salmonella typhimurium; assay: Antimicrobial activity against Salmonella enterica serovar Typhimurium S21-2 acrAB::Kan with GyrA S83F, ParC S80I mutation; outline: as §1
[12] = tested on: Salmonella typhimurium; assay: Antimicrobial activity against Salmonella enterica serovar Typhimurium S21-2 tolC::Kan with GyrA S83F, ParC S80I mutation; outline: as §1
[13] = tested on: Salmonella typhimurium; assay: Antimicrobial activity against Salmonella enterica serovar Typhimurium S21-3 with GyrA S83F, ParC S80I mutation; outline: as §1
[14] = tested on: Salmonella typhimurium; assay: Antimicrobial activity against Salmonella enterica serovar Typhimurium S21-3 gyrA+ with ParC S80I mutation; outline: as §1
[15] = tested on: Salmonella typhimurium; assay: Antimicrobial activity against Salmonella enterica serovar Typhimurium S21-3 acrAB::Kan with GyrA S83F, ParC S80I mutation; outline: as §1
[16] = tested on: Salmonella typhimurium; assay: Antimicrobial activity against Salmonella enterica serovar Typhimurium CHS14 gyrA+ with GyrA D87G mutation; outline: as §1
[17] = tested on: Salmonella typhimurium; assay: Antimicrobial activity against Salmonella enterica serovar Typhimurium CHS14 acrAB::Kan with GyrA D87G mutation; outline: as §1
[18] = tested on: Salmonella typhimurium; assay: Antimicrobial activity against Salmonella enterica serovar Typhimurium CHS14 tolC::Kan with GyrA D87G mutant; outline: as §1
[19] = tested on: Salmonella typhimurium; assay: Antimicrobial activity against Salmonella enterica serovar Typhimurium CHS18 with GyrA S38F mutation; outline: as §1
[20] = tested on: Salmonella typhimurium; assay: Antimicrobial activity against Salmonella enterica serovar Typhimurium CHS18 gyrA+ with GyrA S38F mutation; outline: as §1
[21] = tested on: Salmonella typhimurium; assay: Antimicrobial activity against Salmonella enterica serovar Typhimurium CHS18 acrAB::Kan with GyrA S38F mutation; outline: as §1
[22] = tested on: Salmonella typhimurium; assay: Antimicrobial activity against Salmonella enterica serovar Typhimurium CHS18 tolC::Kan with GyrA S38F mutation; outline: as §1
[23] = tested on: Salmonella typhimurium; assay: Antimicrobial activity against Salmonella enterica serovar Typhimurium S21-4 acrAB::Kan with GyrA S83F, ParC S80I mutation; outline: as §1
[24] = tested on: Salmonella typhimurium; assay: Antimicrobial activity against Salmonella enterica serovar Typhimurium S21-3 tolC::Kan with GyrA S83F, ParC S80I mutation; outline: as §1
[25] = tested on: Salmonella typhimurium; assay: Antimicrobial activity against Salmonella enterica serovar Typhimurium S21-4 with GyrA S83F, ParC S80I mutation; outline: as §1
[26] = tested on: Salmonella typhimurium; assay: Antimicrobial activity against Salmonella enterica serovar Typhimurium S21-4 gyrA+ with ParC S80I mutation; outline: as §1
[27] = tested on: Salmonella typhimurium; assay: Antimicrobial activity against Salmonella enterica serovar Typhimurium S21-4 tolC::Kan with GyrA S83F, ParC S80I mutation; outline: as §1
[28] = tested on: Salmonella typhimurium; assay: Antimicrobial activity against Salmonella enterica serovar Typhimurium CS1 with GyrA S83F, D87N, ParC S80I mutation; outline: as §1
[29] = tested on: Salmonella typhimurium; assay: Antimicrobial activity against Salmonella enterica serovar Typhimurium CS1 gyrA+ with GyrA S83F, D87N, ParC S80I mutation; outline: as §1
[30] = tested on: Salmonella typhimurium; assay: Antimicrobial activity against Salmonella enterica serovar Typhimurium CS1 acrAB::Kan with GyrA S83F, D87N, ParC S80I mutation; outline: as §1
[31] = tested on: Salmonella typhimurium; assay: Antimicrobial activity against Salmonella enterica serovar Typhimurium CS1 tolC::Kan with GyrA S83F, D87N, ParC S80I mutation; outline: as §1
[32] = tested on: Salmonella typhimurium; assay: Antimicrobial activity against Salmonella enterica serovar Typhimurium CS3 with GyrA S83F, D87N, ParC S80I mutation; outline: as §1
[33] = tested on: Salmonella typhimurium; assay: Antimicrobial activity against Salmonella enterica serovar Typhimurium CS3 gyrA+ with GyrA S83F, D87N, ParC S80I mutation; outline: as §1
[34] = tested on: Salmonella typhimurium; assay: Antimicrobial activity against Salmonella enterica serovar Typhimurium CS3 acrAB::Kan with GyrA S83F, D87N, ParC S80I mutation; outline: as §1
[35] = tested on: Salmonella typhimurium; assay: Antimicrobial activity against Salmonella enterica serovar Typhimurium CS3 tolC::Kan with GyrA S83F, D87N, parC S80I mutation; outline: as §1
[36] = tested on: Salmonella typhimurium; assay: Antimicrobial activity against Salmonella enterica serovar Typhimurium CS9 with GyrA S83F, D87N, ParC S80I mutation; outline: as §1
[37] = tested on: Salmonella typhimurium; assay: Antimicrobial activity against Salmonella enterica serovar Typhimurium CS9 gyrA+ with GyrA S83F, D87N, ParC S80I mutation; outline: as §1
[38] = tested on: Salmonella typhimurium; assay: Antimicrobial activity against Salmonella enterica serovar Typhimurium CS9 acrAB::Kan with GyrA S83F, D87N, ParC S80I mutation; outline: as §1
[39] = tested on: Salmonella typhimurium; assay: Antimicrobial activity against Salmonella enterica serovar Typhimurium CS9 tolC::Kan with GyrA S83F, D87N, ParC S80I mutation; outline: as §1
[40] = tested on: Salmonella typhimurium; assay: Antimicrobial activity against Salmonella enterica serovar Typhimurium CHS14 with GyrA D87G mutation; outline: as §1
[41] = tested on: Salmonella typhimurium; assay: Antimicrobial activity against Salmonella enterica serovar Typhimurium CHS38 with GyrA D87G mutation; outline: as §1
[42] = tested on: Salmonella typhimurium; assay: Antimicrobial activity against Salmonella enterica serovar Typhimurium CHS38 gyrA+ with GyrA D87G mutation; outline: as §1
[43] = tested on: Salmonella typhimurium; assay: Antimicrobial activity against Salmonella enterica serovar Typhimurium CHS38 acrAB::Kan with GyrA D87G mutation; outline: as §1
[44] = tested on: Salmonella typhimurium; assay: Antimicrobial activity against Salmonella enterica serovar Typhimurium CHS38 tolC::Kan with GyrA D87G mutation; outline: as §1

SMILES: CCn1cc(C(=O)O)c(=O)c2ccc(C)nc21 [NALIDIXIC ACID]
- MIC [1]: 4 µg/mL (≈ 17.2 µM)
- MIC [2]: 4 µg/mL (≈ 17.2 µM)
- MIC [3]: 1 µg/mL (≈ 4.31 µM)
- MIC [4]: 1 µg/mL (≈ 4.31 µM)
- MIC [5]: 256 µg/mL (≈ 1100 µM)
- MIC [6]: 4 µg/mL (≈ 17.2 µM)
- MIC [7]: 32 µg/mL (≈ 138 µM)
- MIC [8]: 32 µg/mL (≈ 138 µM)
- MIC [9]: > 256 µg/mL
- MIC [10]: 64 µg/mL (≈ 276 µM)
- MIC [11]: 64 µg/mL (≈ 276 µM)
- MIC [12]: 64 µg/mL (≈ 276 µM)
- MIC [13]: > 256 µg/mL
- MIC [14]: > 256 µg/mL
- MIC [15]: 64 µg/mL (≈ 276 µM)
- MIC [16]: 4 µg/mL (≈ 17.2 µM)
- MIC [17]: 8 µg/mL (≈ 34.4 µM)
- MIC [18]: 16 µg/mL (≈ 68.9 µM)
- MIC [19]: 256 µg/mL (≈ 1100 µM)
- MIC [20]: 32 µg/mL (≈ 138 µM)
- MIC [21]: 16 µg/mL (≈ 68.9 µM)
- MIC [22]: 32 µg/mL (≈ 138 µM)
- MIC [23]: > 256 µg/mL
- MIC [24]: 32 µg/mL (≈ 138 µM)
- MIC [25]: > 256 µg/mL
- MIC [26]: > 256 µg/mL
- MIC [27]: > 256 µg/mL
- MIC [28]: > 256 µg/mL
- MIC [29]: 4 µg/mL (≈ 17.2 µM)
- MIC [30]: > 256 µg/mL
- MIC [31]: 256 µg/mL (≈ 1100 µM)
- MIC [32]: > 256 µg/mL
- MIC [33]: 4 µg/mL (≈ 17.2 µM)
- MIC [34]: > 256 µg/mL
- MIC [35]: 256 µg/mL (≈ 1100 µM)
- MIC [36]: > 256 µg/mL
- MIC [37]: 4 µg/mL (≈ 17.2 µM)
- MIC [38]: > 256 µg/mL
- MIC [39]: 256 µg/mL (≈ 1100 µM)
- MIC [40]: 128 µg/mL (≈ 551 µM)
- MIC [41]: 32 µg/mL (≈ 138 µM)
- MIC [42]: 8 µg/mL (≈ 34.4 µM)
- MIC [43]: 1 µg/mL (≈ 4.31 µM)
- MIC [44]: 0.5 µg/mL (≈ 2.15 µM)
